# pIC50: −log10 of the molar value. Marks after values point to notes of the source that are not given here.
# Key:
# [1] = rat (data not shown)
# [2] = tested on: wild-type mice; assay type: in vivo, mouse; conditions: data not shown
# Summary of the method: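 Wild-type mice received vehicle (10% Tween 80, IP) or test compound (30 mg/kg IP). Thirty minutes later they received saline (IP) or MK-801 (0.3 mg/kg IP).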
# [3] = tested on: wild-type mice; test: Touchscreen pairwise visual discrimination task, wild-type mice; assay type: in vivo, mouse
# Summary of the method: (§1)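 Mice aged 8–11 weeks were held at ~85% free-feeding weight, with water freely available. They were trained on touchscreen nosepoke discrimination (60 trials or 60 min) to ≥85% accuracy on 3 consecutive days. Next day: vehicle (10% Tween 80 IP) or test compound (3–30 mg/kg IP) 60 min pre-test, then saline or MK-801 (0.1–0.3 mg/kg IP) 30 min later. Mice were retested drug-free 24 h later. Analysis: ANOVA with Bonferroni tests.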
# [4] = tested on: M4 KO mice; test: Touchscreen pairwise visual discrimination task, M4 KO mice; assay type: in vivo, mouse
# Summary of the method: as §1
# [5] = molecular target: T1, human adenosine transporter (Homo sapiens, UniProt Q99808); test: [3H]adenosine uptake functional assay; assay type: cell-based
# T1 sequence (Q99808 1-456): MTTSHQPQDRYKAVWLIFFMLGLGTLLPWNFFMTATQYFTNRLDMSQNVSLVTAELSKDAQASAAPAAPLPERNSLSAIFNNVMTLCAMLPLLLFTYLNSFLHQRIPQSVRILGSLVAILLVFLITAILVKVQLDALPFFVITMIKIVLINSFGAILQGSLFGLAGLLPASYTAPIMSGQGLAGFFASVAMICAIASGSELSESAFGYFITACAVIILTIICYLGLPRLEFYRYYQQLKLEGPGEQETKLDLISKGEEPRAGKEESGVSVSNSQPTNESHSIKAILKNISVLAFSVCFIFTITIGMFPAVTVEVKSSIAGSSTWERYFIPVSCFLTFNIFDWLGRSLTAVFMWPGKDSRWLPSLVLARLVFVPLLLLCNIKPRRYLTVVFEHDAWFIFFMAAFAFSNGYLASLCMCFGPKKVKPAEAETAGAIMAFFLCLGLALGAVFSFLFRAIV
# [6] = tested on: wild-type mice; test: MK-801-induced locomotor and nonlocomotor open field behaviors; assay type: in vivo, mouse
# Summary of the method: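 After 90 min open-field habituation, mice received vehicle (10% Tween 80 IP) or test compound (3–30 mg/kg IP). Saline or MK-801 (0.3 mg/kg IP) followed 30 min later. Over the next 120 min, ambulatory episodes, vertical counts, stereotypic counts and resting time were scored. Groups were 7–13 mice; ANOVA with Bonferroni tests.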
# [7] = in vitro; assay type: in vitro ADME; conditions: rat, plasma
# [8] = molecular target: T2, rat M4 receptor (Rattus norvegicus, UniProt P08485); test: [3H]NMS radioligand binding, modulation of ACh affinity; conditions: ACh displacement of [3H]NMS, modulator 300 nM to 10 μM
# T2 sequence (P08485 1-478): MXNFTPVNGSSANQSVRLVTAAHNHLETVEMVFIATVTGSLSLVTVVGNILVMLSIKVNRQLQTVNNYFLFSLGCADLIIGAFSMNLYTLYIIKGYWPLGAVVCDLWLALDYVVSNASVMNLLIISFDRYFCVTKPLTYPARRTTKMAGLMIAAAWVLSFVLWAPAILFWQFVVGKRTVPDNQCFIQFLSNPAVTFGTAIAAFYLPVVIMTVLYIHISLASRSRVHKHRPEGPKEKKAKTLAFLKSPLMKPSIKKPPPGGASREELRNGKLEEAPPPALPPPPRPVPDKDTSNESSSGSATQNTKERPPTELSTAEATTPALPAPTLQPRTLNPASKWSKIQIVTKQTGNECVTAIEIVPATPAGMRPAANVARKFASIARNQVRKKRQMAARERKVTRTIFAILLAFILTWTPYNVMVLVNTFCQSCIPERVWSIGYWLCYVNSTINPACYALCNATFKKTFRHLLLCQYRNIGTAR
# Summary of the method: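 Membranes came from CHO cells expressing rat M4 cotransfected with Gqi5, homogenized in 50 mM Tris-HCl/0.9% NaCl, pH 7.4. Membranes (10 μg/well) were incubated with 300 pM [3H]NMS, fixed modulator (300 nM–10 μM) or vehicle, and ACh (1 nM–1 mM) for 3 h at room temperature with shaking. Buffer was 100 mM NaCl, 10 mM MgCl2, 20 mM HEPES, […], pH 7.4. Nonspecific binding was set with 10 μM atropine. Bound ligand was filtered and counted; n ≥ 2. Cooperativity was fitted with the […].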
# [9] = tested on: wild-type mice; test: Modified Irwin neurological test battery; assay type: in vivo, mouse; conditions: 10–30 mg/kg
# [10] = tested on: rat M5 receptor; test: Calcium mobilization, selectivity; assay type: cell-based
# Summary of the method: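 Cells were seeded at 15000/well in DMEM with 10% dialyzed FBS, 20 mM HEPES and 1 mM pyruvate, then cultured overnight at 37 °C/5% CO2. M2 and M4 lines were cotransfected with Gqi5. Cells were loaded with 1 μM Fluo-4AM (HBSS, 20 mM HEPES, 2.5 mM probenecid, pH 7.4) for 50 min at 37 °C. ACh was added 140 s after test compound. Calcium signal was expressed as % of the 10 μM ACh maximum.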
# [11] = tested on: M4 KO mice; test: Amphetamine-induced hyperlocomotion in M4 KO mice; assay type: in vivo, mouse
# [12] = Amphetamine-induced hyperlocomotion in M4 KO mice; assay type: in vivo, mouse; conditions: mouse, brain, ip, 10 mg/kg, 10 mg/kg IP
# [13] = VU0467154 3.0 mg/kg IP + MK-801 0.30 mg/kg IP
# [14] = VU0467154 3.0 mg/kg IP + vehicle
# [15] = VU0467154 5.6 mg/kg IP + MK-801 0.30 mg/kg IP
# [16] = VU0467154 5.6 mg/kg IP + vehicle
# [17] = VU0467154 10.0 mg/kg IP + MK-801 0.30 mg/kg IP
# [18] = VU0467154 10.0 mg/kg IP + vehicle
# [19] = VU0467154 30.0 mg/kg IP + vehicle
# [20] = M4 KO, VU0467154 10.0 mg/kg IP + MK-801 0.30 mg/kg IP
# [21] = M4 KO, VU0467154 10.0 mg/kg IP + vehicle
smiles,measurement,setting,value
"Cc1nnc2sc(C(=O)NCc3ccc(S(=O)(=O)C(F)(F)F)cc3)c(N)c2c1C [VU0467154, 5-amino-3,4-dimethyl-N-(4-((trifluoromethyl)sulfonyl)benzyl)thieno[2,3-c]pyridazine-6-carboxamide]",biliary and urinary excretion of the parent compound,[1],Negligible
same,serotonin utilization in the NAS and CP,[2],Neither single nor combined administration of VU0467154 with MK-801 altered serotonin utilization
same,animals that did not complete all 60 trials in the 60 min session,[3]; 3 mg/kg VU0467154 in combination with 0.3 mg/kg MK-801,14%
same,animals that did not complete all 60 trials in the 60 min session,[3]; 10 mg/kg VU0467154 alone,25%
same,animals that did not complete all 60 trials in the 60 min session,[3]; 30 mg/kg VU0467154 alone,33%
same,correct reward collection latency,[3]; [13],3.34 ± 2.06 s
same,correct touch latency,[3]; [13],18.14 ± 14.17 s
same,time to complete 60 trials,[3]; [13],1239 ± 397.7 ^d s
same,correct reward collection latency,[3]; [14],1.13 ± 0.07 s
same,correct touch latency,[3]; [14],2.01 ± 0.16 s
same,time to complete 60 trials,[3]; [14],1061 ± 130.2 s
same,correct reward collection latency,[3]; [15],1.23 ± 0.08 s
same,correct touch latency,[3]; [15],4.10 ± 0.63 s
same,time to complete 60 trials,[3]; [15],856 ± 58.4 s
same,correct reward collection latency,[3]; [16],2.09 ± 0.50 s
same,correct touch latency,[3]; [16],2.24 ± 0.36 s
same,time to complete 60 trials,[3]; [16],1256 ± 211.5 s
same,correct reward collection latency,[3]; [17],1.33 ± 0.08 s
same,correct touch latency,[3]; [17],6.39 ± 1.11 s
same,time to complete 60 trials,[3]; [17],1017 ± 89.1 s
same,correct reward collection latency,[3]; [18],9.24 ± 6.71 s
same,correct touch latency,[3]; [18],18.58 ± 8.50 s
same,time to complete 60 trials,[3]; [18],2171 ± 424.8 ^b s
same,correct reward collection latency,[3]; [19],2.82 ± 0.71 s
same,correct touch latency,[3]; [19],20.89 ± 4.17 s
same,time to complete 60 trials,[3]; [19],2557 ± 397.1 ^c s
same,reversal of MK-801-induced pairwise discrimination deficit,[4]; M4 KO mice,did not reverse the MK-801-induced pairwise discrimination deficit
same,response accuracy on the test day,"[4]; M4 KO, MK-801 in combination with VU0467154 (vehicle 91%)",64%
same,correct reward collection latency,[4]; [20],1.57 ± 0.07 s
same,correct touch latency,[4]; [20],8.45 ± 1.57 s
same,time to complete 60 trials,[4]; [20],1120 ± 95.5 s
same,correct reward collection latency,[4]; [21],3.19 ± 0.73 s
same,correct touch latency,[4]; [21],22.81 ± 8.86 s
same,time to complete 60 trials,[4]; [21],2080 ± 384.9 ^e s
same,pIC50,[5],6.62
same,reversal of MK-801-induced increases in ambulatory episodes and vertical counts,[6],potently reversed
same,reversal of MK-801-mediated increase in stereotypic counts and decreases in resting time,[6],appeared to be less potent
same,fraction unbound,[7],0.031
same,increase in M4 affinity for ACh (α),[8],14.5 fold
same,log α (binding cooperativity with ACh),[8],1.16 ± 0.06
same,autonomic and somatosensory side effects,[9],did not exhibit autonomic and somatosensory side effects
same,potentiation of ACh response (calcium response),[10],lack of a calcium response
same,effect on amphetamine-induced hyperlocomotion,[11],had no effect on the time course of amphetamine-induced hyperlocomotion
same,mean reversal of AHL,"[11]; 10 mg/kg IP, amphetamine […] SC",–6.6%
same,concentration at 2.5 h,"[12]; mean Cbrain, at 2.5 h postadministration",217 nM
same,concentration at 2.5 h,"[12]; mean Cbrain,u, 2.5 h, in vitro mouse fubrain 0.014",3 nM
